Assay results reported in ChEMBL document CHEMBL1154472, “Synthesis and anti-HIV-1 integrase activities of 3-aroyl-2,3-dihydro-1,1-dioxo-1,4,2-benzodithiazines” (Eur J Med Chem, 2009).

Assays:
[1] = target: T1, Human immunodeficiency virus type 1 integrase (Human immunodeficiency virus 1, UniProt Q7ZJM1); assay: Inhibition of HIV1 integrase 3'-end processing activity
Summary of the method: (§1)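 Wild-type HIV-1 IN, expressed in E. coli BL21(DE3)pLysS after 1 mM IPTG induction, was preincubated at 200 nM final with inhibitor at 30 °C for 30 min. The buffer held 50 mM NaCl, HEPES pH 7.5, 10% glycerol, 7.5 mM MnCl2, 0.1 mg/ml BSA, 10 mM 2-mercaptoethanol, 10% DMSO and 25 mM MOPS pH 7.2. IC50 was taken from the reaction.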

[2] = target: T1, Human immunodeficiency virus type 1 integrase; assay: Inhibition of HIV1 integrase strand transfer activity; summary of the method: as §1
[3] = target: T2, Human immunodeficiency virus type 1 integrase (Human immunodeficiency virus 1, UniProt Q7ZJM1, Y99S); assay: Inhibition of HIV1 integrase Y99S mutant 3'-end processing activity
[4] = target: T2, Human immunodeficiency virus type 1 integrase; assay: Inhibition of HIV1 integrase Y99S mutant strand transfer activity
[5] = target: T3, Human immunodeficiency virus type 1 integrase (Human immunodeficiency virus 1, UniProt Q7ZJM1, H114A); assay: Inhibition of HIV1 integrase H114A mutant 3'-end processing activity
[6] = target: T3, Human immunodeficiency virus type 1 integrase; assay: Inhibition of HIV1 integrase H114A mutant strand transfer activity
[7] = target: T1, Human immunodeficiency virus type 1 integrase; assay: Inhibition of HIV1 integrase 3'-end processing activity in presence of magnesium
Summary of the method: (§2)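 Wild-type HIV-1 IN (200 nM final), expressed in E. coli BL21(DE3)pLysS, was preincubated with inhibitor for 30 min at 30 °C in HEPES/MOPS buffer containing glycerol, BSA and 10% DMSO, with Mg2+ as the cofactor. IC50 was derived.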

[8] = target: T1, Human immunodeficiency virus type 1 integrase; assay: Inhibition of HIV1 integrase strand transfer activity in presence of magnesium; summary of the method: as §2

T1 sequence (Q7ZJM1 whole entry): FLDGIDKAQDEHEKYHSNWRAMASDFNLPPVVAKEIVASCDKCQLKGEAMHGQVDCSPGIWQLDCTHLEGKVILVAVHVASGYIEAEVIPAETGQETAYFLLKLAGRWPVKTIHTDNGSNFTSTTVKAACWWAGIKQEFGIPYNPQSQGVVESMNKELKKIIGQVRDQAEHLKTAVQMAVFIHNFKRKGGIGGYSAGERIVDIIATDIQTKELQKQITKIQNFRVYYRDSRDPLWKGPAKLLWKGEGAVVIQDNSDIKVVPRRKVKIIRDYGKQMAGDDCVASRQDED
T3 sequence (Q7ZJM1 entry or part of it H114A): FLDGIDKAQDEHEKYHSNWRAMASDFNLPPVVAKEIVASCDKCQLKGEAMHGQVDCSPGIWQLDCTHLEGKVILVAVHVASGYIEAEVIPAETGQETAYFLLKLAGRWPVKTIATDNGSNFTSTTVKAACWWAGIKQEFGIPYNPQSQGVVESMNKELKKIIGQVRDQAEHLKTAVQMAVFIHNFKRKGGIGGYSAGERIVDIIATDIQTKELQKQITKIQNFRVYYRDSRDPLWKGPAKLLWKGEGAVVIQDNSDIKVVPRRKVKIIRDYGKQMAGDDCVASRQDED
T2 sequence (Q7ZJM1 entry or part of it Y99S): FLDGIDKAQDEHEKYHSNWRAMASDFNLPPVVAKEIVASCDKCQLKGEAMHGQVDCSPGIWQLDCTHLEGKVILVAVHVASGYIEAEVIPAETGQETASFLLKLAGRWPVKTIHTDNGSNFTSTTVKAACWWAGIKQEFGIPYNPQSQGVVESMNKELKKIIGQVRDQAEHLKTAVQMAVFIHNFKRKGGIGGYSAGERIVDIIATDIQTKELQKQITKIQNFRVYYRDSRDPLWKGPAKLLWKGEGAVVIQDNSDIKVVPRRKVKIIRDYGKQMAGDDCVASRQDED

| IC50 [1] | IC50 [2] | SMILES | IC50 [3] | IC50 [4] | IC50 [5] | IC50 [6] | IC50 [7] | IC50 [8] |
| --- | --- | --- | --- | --- | --- | --- | --- | --- |
| 20 µM | 14 µM | Cc1cc(Cl)cc2c1S(=O)(=O)NC(C(=O)c1ccc(Cl)c(Cl)c1)S2 (centres undefined) |  |  |  |  |  |  |
| 57 µM | 50 µM | Cc1cc2c(cc1Cl)SC(C(=O)c1cccc([N+](=O)[O-])c1)=NS2(=O)=O |  |  |  |  |  |  |
| 20 µM | 10 µM | Cc1cc2c(cc1Cl)SC(C(=O)c1ccc(Cl)c(Cl)c1)NS2(=O)=O (centres undefined) |  |  |  |  |  |  |
| 28 µM | 3 µM | Cc1cc2c(cc1Cl)SC(C(=O)c1ccc3ccccc3c1)=NS2(=O)=O |  |  |  |  |  |  |
| 57 µM | 30 µM | Cc1cc2c(cc1Cl)SC(C(=O)c1ccc3ccccc3c1)NS2(=O)=O (centres undefined) |  |  |  |  |  |  |
| 32 µM | 28 µM | Cc1cc2c(cc1Cl)SC(C(=O)c1cccc([N+](=O)[O-])c1)NS2(=O)=O (centres undefined) |  |  |  |  |  |  |
| 30 µM | 30 µM | Cc1cc2c(cc1Cl)SC(C(=O)c1ccc(Br)cc1)=NS2(=O)=O |  |  |  |  |  |  |
| 17 µM | 25 µM | Cc1cc(Cl)cc2c1S(=O)(=O)N=C(C(=O)c1ccc(Cl)c(Cl)c1)S2 |  |  |  |  |  |  |
| 30 µM | 33 µM | COc1ccc(C(=O)C2=NS(=O)(=O)c3cc(C)c(Cl)cc3S2)cc1 |  |  |  |  |  |  |
| 23 µM | 14 µM | Cc1cc(Cl)cc2c1S(=O)(=O)NC(C(=O)c1ccc(Cl)cc1)S2 (centres undefined) |  |  |  |  |  |  |

Continued, molecule first:

| SMILES | IC50 [1] | IC50 [2] | IC50 [3] | IC50 [4] | IC50 [5] | IC50 [6] | IC50 [7] | IC50 [8] |
| --- | --- | --- | --- | --- | --- | --- | --- | --- |
| Cc1cc2c(cc1Cl)SC(C(=O)c1ccc(Cl)c(Cl)c1)=NS2(=O)=O | 15 µM | 7 µM |  |  |  |  |  |  |
| Cc1cc(Cl)cc2c1S(=O)(=O)N=C(C(=O)c1ccc(Cl)cc1)S2 | 22 µM | 25 µM |  |  |  |  |  |  |
| O=C(C1=NS(=O)(=O)c2ccc(Cl)cc2S1)c1ccc(Cl)c(Cl)c1 | 61.2 µM | 124 µM | 90 µM | 20 µM | 18 µM | 18 µM |  |  |
| O=C(C1=NS(=O)(=O)c2ccc(Cl)cc2S1)c1ccc2ccccc2c1 | 8 µM | 8 µM | 100 µM | 15 µM | 9 µM | 15 µM |  |  |
| O=C(c1ccc(Cl)c(Cl)c1)C1NS(=O)(=O)c2ccc(Cl)cc2S1 (centres undefined) | 9 µM | 5 µM | 90 µM | 20 µM | 18 µM | 18 µM | 58 µM | 25 µM |
| O=C(c1ccc(Cl)cc1)C1NS(=O)(=O)c2ccc(Cl)cc2S1 (centres undefined) | 8 µM | 4 µM | 100 µM | 20 µM | 20 µM | 18 µM | 51 µM | 25 µM |
| O=C(c1ccc2ccccc2c1)C1NS(=O)(=O)c2ccc(Cl)cc2S1 (centres undefined) | 8 µM | 3 µM | 100 µM | 15 µM | 9 µM | 15 µM | 55 µM | 28 µM |
| COc1ccc(C(=O)C2NS(=O)(=O)c3cc(C)c(Cl)cc3S2)cc1 (centres undefined) | 38 µM | 17 µM |  |  |  |  |  |  |
| Cc1cc2c(cc1Cl)SC(C(=O)c1ccccc1)=NS2(=O)=O | 12 µM | 12 µM | 90 µM | 18 µM | 15 µM | 9 µM |  |  |
| Cc1cc(Cl)cc2c1S(=O)(=O)NC(C(=O)c1ccc3ccccc3c1)S2 (centres undefined) | 9 µM | 6 µM | 70 µM | 23 µM | 33 µM | 23 µM | 83 µM | 51 µM |
| Cc1cc2c(cc1Cl)SC(C(=O)c1ccc(Br)cc1)NS2(=O)=O (centres undefined) | 4 µM | 3 µM |  |  |  |  |  |  |
| Cc1cc(Cl)cc2c1S(=O)(=O)N=C(C(=O)c1ccc3ccccc3c1)S2 | 22 µM | 7 µM | 70 µM | 23 µM | 33 µM | 23 µM |  |  |
| Cc1cc2c(cc1Cl)SC(C(=O)c1ccccc1)NS2(=O)=O (centres undefined) | 7 µM | 5 µM | 90 µM | 18 µM | 15 µM | 9 µM | 60 µM | 27 µM |
| O=C(c1ccc(Cl)c(Cl)c1)C1NS(=O)(=O)c2ccccc2S1 (centres undefined) | 22 µM | 15 µM |  |  |  |  |  |  |
| O=C(C1=NS(=O)(=O)c2ccc(Cl)cc2S1)c1ccc(Cl)cc1 | 100 µM | 90 µM | 100 µM | 20 µM | 20 µM | 18 µM |  |  |
| Cc1cc2c(cc1Cl)SC(C(=O)c1ccc(Cl)cc1)NS2(=O)=O (centres undefined) | 6 µM | 4 µM | 90 µM | 20 µM | 18 µM | 16 µM | 63 µM | 40 µM |
| Cc1cc2c(cc1Cl)SC(C(=O)c1ccc(Cl)cc1)=NS2(=O)=O | 30 µM | 65 µM | 90 µM | 20 µM | 18 µM | 16 µM |  |  |
